Measured values: ChEMBL document CHEMBL3044709, “Antimicrobial furostanol saponins from the seeds of Capsicum annuum L. var. acuminatum” (2002)
Converted amounts (≈) assume the structure as drawn.

How the values were obtained:
Type in all cases: functional
Escherichia coli [1] = assay: Antimicrobial activity against Escherichia coli DSM 682 after 48 hr by agar dilution method; details: DSM 682, 48 h
In short: (§1)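 Agar dilution on standard plate count agar: 0.5 mL of a 2-fold serial dilution of sample mixed into 9.5 mL medium, poured into Petri dishes, organism streaked on the surface. Incubated at 28 °C (36 and 48 h). MIC is the lowest tested concentration with no visible growth.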

Escherichia coli [2] = assay: Antimicrobial activity against Escherichia coli ATCC 35346 after 48 hr by agar dilution method; details: ATCC 35346, 48 h; in short: as §1
Stutzerimonas stutzeri = assay: Antimicrobial activity against Pseudomonas stutzeri ATCC 962 after 48 hr by agar dilution method; details: ATCC 962, 48 h; in short: as §1
Pseudomonas aeruginosa = assay: Antimicrobial activity against Pseudomonas aeruginosa DSM 1117 after 48 hr by agar dilution method; details: DSM 1117, 48 h; in short: as §1
[3] = tested on: Limosilactobacillus fermentum; assay: Antimicrobial activity against Lactobacillus fermentum DSM 20052 after 48 hr by agar dilution method; details: DSM 20052, 48 h; in short: as §1
Lacticaseibacillus casei = assay: Antimicrobial activity against Lactobacillus casei DSM 20011 after 48 hr by agar dilution method; details: DSM 20011, 48 h; in short: as §1
[4] = tested on: Lactiplantibacillus plantarum; assay: Antimicrobial activity against Lactobacillus plantarum DSM 20174 after 48 hr by agar dilution method; details: DSM 20174, 48 h; in short: as §1
[5] = tested on: Lacticaseibacillus rhamnosus; assay: Antimicrobial activity against Lactobacillus rhamnosus DSM 20021 after 48 hr by agar dilution method; details: DSM 20021, 48 h; in short: as §1
Bacillus cereus = assay: Antimicrobial activity against Bacillus cereus DSM 345 after 48 hr by agar dilution method; details: DSM 345, 48 h; in short: as §1
Micrococcus luteus = assay: Antimicrobial activity against Micrococcus luteus DSM 348 after 48 hr by agar dilution method; details: DSM 348, 48 h; in short: as §1
Staphylococcus aureus = assay: Antimicrobial activity against Staphylococcus aureus subsp. aureus DSM 346 after 48 hr by agar dilution method; details: DSM 346, 48 h; in short: as §1
[6] = tested on: Staphylococcus epidermidis; assay: Antimicrobial activity against Staphylococcus epidermidis DSM 1798 after 48 hr by agar dilution method; details: DSM 1798, 48 h; in short: as §1
Bacillus licheniformis = assay: Antimicrobial activity against Bacillus licheniformis DSM 13=ATCC 14580 after 48 hr by agar dilution method; details: DSM 13 = ATCC 14580, 48 h; in short: as §1
Bacillus subtilis = assay: Antimicrobial activity against Bacillus subtilis DSM 345 after 48 hr by agar dilution method; details: DSM 345, 48 h; in short: as §1
Enterococcus faecalis = assay: Antimicrobial activity against Enterococcus faecalis DSM 2570 after 48 hr by agar dilution method; details: DSM 2570, 48 h; in short: as §1
Rhizopus arrhizus = assay: Antimicrobial activity against Rhizopus oryzae ATCC 56536 after 48 hr by agar dilution method; details: ATCC 56536, 48 h
In short: (§2)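 Fungi tested by agar dilution in malt agar. Serial 2-fold sample dilutions (0.5 mL) were mixed with 9.5 mL medium and plated, then streaked with the organism. Incubation at 28 °C for 36 and 48 h. MIC is the lowest tested concentration without growth.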

Trichoderma viride = assay: Antimicrobial activity against Hypocrea rufa ATCC 28020 after 48 hr by agar dilution method; details: ATCC 28020, 48 h; in short: as §2
Setophoma terrestris = assay: Antimicrobial activity against Setophoma terrestris ATCC 11321 after 48 hr by agar dilution method; details: ATCC 11321, 48 h; in short: as §2
Penicillium expansum = assay: Antimicrobial activity against Penicillium expansum ATCC 7861 after 48 hr by agar dilution method; details: ATCC 7861, 48 h; in short: as §2

| SMILES | MIC (Escherichia coli [1]) | MIC (Escherichia coli [2]) | MIC (Stutzerimonas stutzeri) | MIC (Pseudomonas aeruginosa) | MIC [3] | MIC (Lacticaseibacillus casei) | MIC [4] | MIC [5] | MIC (Bacillus cereus) | MIC (Micrococcus luteus) | MIC (Staphylococcus aureus) | MIC [6] | MIC (Bacillus licheniformis) | MIC (Bacillus subtilis) | MIC (Enterococcus faecalis) | MIC (Rhizopus arrhizus) | MIC (Trichoderma viride) | MIC (Setophoma terrestris) | MIC (Penicillium expansum) |
| --- | --- | --- | --- | --- | --- | --- | --- | --- | --- | --- | --- | --- | --- | --- | --- | --- | --- | --- | --- |
| CC1=C(CC[C@@H](C)CO[C@@H]2O[C@H](CO)[C@@H](O)[C@H](O)[C@H]2O)O[C@H]2C[C@H]3[C@@H]4CC[C@H]5C[C@@H](O[C@@H]6O[C@H](CO)[C@H](O[C@@H]7O[C@H](CO)[C@@H](O)[C@H](O[C@@H]8O[C@H](CO)[C@@H](O)[C@H](O)[C@H]8O)[C@H]7O[C@@H]7O[C@H](CO)[C@@H](O)[C@H](O[C@@H]8O[C@H](CO)[C@@H](O)[C@H](O)[C@H]8O)[C@H]7O)[C@H](O)[C@H]6O)[C@H](O)C[C@]5(C)[C@H]4CC[C@]3(C)[C@@H]12 [Capsicoside F] | 1000 µg/mL (≈ 711 µM) | 1000 µg/mL (≈ 711 µM) | > 1000 µg/mL | > 1000 µg/mL | 1000 µg/mL (≈ 711 µM) | 1000 µg/mL (≈ 711 µM) | 1000 µg/mL (≈ 711 µM) | 1000 µg/mL (≈ 711 µM) | 1000 µg/mL (≈ 711 µM) | > 1000 µg/mL | > 1000 µg/mL | > 1000 µg/mL | > 1000 µg/mL | > 1000 µg/mL | > 1000 µg/mL | – | – | – | – |
| C=C[C@](C)(CC/C=C(\C)CC/C=C(\C)CC/C=C(/C)CO[C@@H]1O[C@@H](C)[C@H](O)[C@@H](O[C@@H]2O[C@H](CO[C@@H]3O[C@@H](C)[C@H](O)[C@@H](O)[C@H]3O)[C@@H](O)[C@H](O)[C@H]2O)[C@H]1O)O[C@@H]1O[C@H](CO)[C@@H](O)[C@H](O)[C@H]1O[C@@H]1O[C@H](CO)[C@@H](O)[C@H](O)[C@H]1O [CAPSIANOSIDE II] | 1000 µg/mL (≈ 921 µM) | 1000 µg/mL (≈ 921 µM) | > 1000 µg/mL | > 1000 µg/mL | 1000 µg/mL (≈ 921 µM) | 1000 µg/mL (≈ 921 µM) | 1000 µg/mL (≈ 921 µM) | 1000 µg/mL (≈ 921 µM) | 1000 µg/mL (≈ 921 µM) | > 1000 µg/mL | > 1000 µg/mL | > 1000 µg/mL | > 1000 µg/mL | > 1000 µg/mL | > 1000 µg/mL | 1000 µg/mL (≈ 921 µM) | 1000 µg/mL (≈ 921 µM) | 1000 µg/mL (≈ 921 µM) | 1000 µg/mL (≈ 921 µM) |
| COC1(CC[C@@H](C)CO[C@@H]2O[C@H](CO)[C@@H](O)[C@H](O)[C@H]2O)O[C@H]2C[C@H]3[C@@H]4CC[C@H]5C[C@@H](O[C@@H]6O[C@H](CO)[C@H](O[C@@H]7O[C@H](CO)[C@@H](O)[C@H](O[C@@H]8OC[C@@H](O)[C@H](O)[C@H]8O)[C@H]7O[C@@H]7O[C@H](CO)[C@@H](O)[C@H](O[C@@H]8O[C@H](CO)[C@@H](O)[C@H](O)[C@H]8O)[C@H]7O)[C@H](O)[C@H]6O)CC[C@]5(C)[C@H]4CC[C@]3(C)[C@H]2[C@@H]1C (some centres undefined) [22-O-METHYL-CAPSICOSIDE D] | 1000 µg/mL (≈ 719 µM) | 1000 µg/mL (≈ 719 µM) | > 1000 µg/mL | > 1000 µg/mL | 1000 µg/mL (≈ 719 µM) | 1000 µg/mL (≈ 719 µM) | 1000 µg/mL (≈ 719 µM) | 1000 µg/mL (≈ 719 µM) | 1000 µg/mL (≈ 719 µM) | > 1000 µg/mL | > 1000 µg/mL | > 1000 µg/mL | > 1000 µg/mL | > 1000 µg/mL | > 1000 µg/mL | – | – | – | – |
